Assay outcomes from PubChem.
UPR XBP1 act = activators of adaptive arm of unfolded protein response (XBP1); CHO-XBP1 luciferase reporter, IRE1-XBP1 UPR activation, luminescence; percent of tunicamycin response, DMSO as zero; activation, % at 20 µM; actives 0.33% (n = 330,000); AID 463104;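 active = versus positive control, 20 µM dose yields 30% or more activation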
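Material: CHO-XBP1 cells stably carrying IRE1-XBP1-driven luciferase reporter / Amount: 1000 cells per well / Compound: 20 µM, 1% DMSO / Times: 6 h treatment, 37 °C / Detection: luciferase luminescence / Measure: % activation of reporter signal versus tunicamycin and DMSO controls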
UPR CHOP act = activators of apoptotic arm of unfolded protein response (CHOP); activation, % at 10 µM; AID 449763; CHO-CHOP luciferase reporter, UPR activation, luminescence; percent of tunicamycin response over DMSO baseline; actives 0.34% (n = 330,000);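 active = at 10 µM dose, activation of 40% or more, normalized to positive control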
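Material: CHO-CHOP cells, stable luciferase reporter of PERK-eIF2a-CHOP signalling; quantity: 500 reporter cells seeded per well; buffer or medium: F12 medium containing 10% fetal bovine serum; compound: one dose, 10 µM in 0.5% DMSO; incubation: 6 h compound treatment, 37 °C; measured by: Steady-Glo luciferase luminescence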
Jurkat NFkB inh = lowers PMA/ionomycin-induced NF-kB signal in Jurkat cells | PMA/ionomycin-induced NF-kB luciferase reporter, luminescence | inhibition, % at 4 µM | actives 0.53% (n = 330,000) | AID 435003; in the data active = inhibition above about 50%
Gli-Sufu block = blocks Gli-Sufu signaling in a luciferase reporter. inhibition, % at 5 µM. Sufu-KO-LIGHT fibroblasts, Gli luciferase reporter luminescence. actives 0.74% (n = 340,000);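 active = inhibition above about 55%, limit read from the data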
697 NFkB inh = lowers PMA/ionomycin-induced NF-kB signal in 697 B cells; 697 B-cell NF-kB luciferase reporter, 16 h; inhibition, % at 4 µM; actives 0.33% (n = 330,000); in the data active = inhibition above about 35%
CHOP inh = inhibitors of CHOP induction in ER stress response. inhibition, % at 10 µM. CHO-K1 CHOP-promoter luciferase, tunicamycin-induced, 15-18 h. AID 2732. actives 3.8% (n = 220,000);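 active = compounds that reduced the stress-induced luciferase reporter signal by more than about 70% of percent inhibition, limit read from the data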
Hits are given with their value; . = inactive; / = not tested or not shown. Shown are actives, neighbours in structure and some others; about 3.9% of the full set was active somewhere.

SMILES | UPR XBP1 act | UPR CHOP act | Jurkat NFkB inh | Gli-Sufu block | 697 NFkB inh | CHOP inh
CCOC(=O)c1c(C)[nH]c(C(=O)CSc2ccc(Cl)cc2)c1C | . | . | . | . | . | 70
COCCCNC(=O)c1c(N)n(-c2cccc(S(N)(=O)=O)c2)c2nc3ccccc3nc12 | . | . | . | . | . | .
CC1CCN(c2nc3ccc(C(=O)NCCCN4CCCCC4)cc3s2)CC1 | . | . | . | . | . | /
COC(CNC(=O)c1ccc(CS(=O)(=O)c2c(Cl)cccc2Cl)o1)OC | . | . | . | . | . | /
Cc1ccc(NC(=O)CSc2nnc(CNC(=O)C34CC5CC(CC(C5)C3)C4)n2-c2ccc(F)cc2)cc1 | . | . | . | . | . | 79
NC(=O)C1(Nc2ccccc2)CCCC1 | / | / | / | . | / | /
COc1ccc(C)cc1N=Nc1ccc(O)c2ncccc12 | / | / | / | . | / | 104
COc1ccc(-n2cc(-c3ccc(Br)cc3)[nH]c2=S)cc1 | . | . | . | . | . | .
Cc1cc(C)c(NC(=S)N(CCN(C)C)C(C)c2cccnc2)c(C)c1 (configuration not stated) | . | . | . | . | . | .
COc1ccc(CNC(=O)c2sccc2-c2ccccc2)cc1OC | . | . | . | . | . | /
COc1cccc(NC(=O)c2cc3ccccc3cc2OC)c1 | . | . | . | . | . | /
COC(=O)c1ccc2c(=O)n(CCCCCC(=O)O)c(=S)[nH]c2c1 | . | . | . | . | . | 73
Cc1ccc(C)c(OC(=O)C2CSC3(C)CCC(=O)N23)c1C (configuration not stated) | . | . | . | . | . | /
COCCN(C(=O)c1csnn1)C(C(=O)NC1CCCC1)c1ccccc1F (configuration not stated) | . | . | . | . | . | /
COc1cccc(C2/C(=C(/O)c3ccc4c(c3)OCO4)C(=O)C(=O)N2CCN2CCOCC2)c1 (configuration not stated) | . | . | . | . | . | /
CCOC(=O)Cn1c2ccccc2c2nc3ccccc3nc21 | . | . | . | . | . | 93
COC(=O)c1ccc2c(=O)n(Cc3ccc(C(=O)NCCCN4CCC(C)CC4)cc3)c(=S)[nH]c2c1 | . | . | . | . | . | .
CC(C)(C)OC(=O)N1CCC(C(=O)Nc2cccc(C(=O)N3CCCCC3)c2)CC1 | / | / | / | . | / | /
N#C/C(=C/c1ccc(-c2ccc([N+](=O)[O-])cc2)o1)c1nnc(N2CCOCC2)n1-c1ccccc1 | / | / | / | . | / | /
COC(=O)c1c(NC(=O)C2CC2)sc2c1CCCC2 | . | . | . | . | . | 77
Cc1nn(C(=O)c2ccco2)c(C)c1Sc1ccccc1 | . | . | . | / | . | 93
CCCCSc1nnc(CCCCCNC(=O)OC(C)(C)C)o1 | . | . | . | . | . | 79
Cc1ccc(S(=O)(=O)N(C)Cc2nc(-c3ccncc3)no2)cc1 | . | . | . | . | . | .
COc1ccc(NC(=S)N/N=C2/CCCc3c(C)cc(C)cc32)cc1 | . | . | . | . | . | 77
CC(=NNC(=S)Nc1cccc(Cl)c1)c1ccccn1 | / | / | / | 57 | / | /
SMILES | UPR XBP1 act | UPR CHOP act | Jurkat NFkB inh | Gli-Sufu block | 697 NFkB inh | CHOP inh
FC(F)(F)c1cccc(NC(=S)N2CCN(c3ccccc3)CC2)c1 | . | . | . | . | . | 80
Cc1ccccc1CN1CCN(C(=O)c2ccc(F)cc2)CC1 | . | . | . | . | . | /
c1ccc(-c2noc(CN3CCN(c4ccccc4)CC3)n2)cc1 | . | . | . | . | . | 85.8
Fc1cccc2sc(Nc3nnc(-c4ccccc4)o3)nc12 | . | . | . | . | . | .
Cn1c(CO)nc2c3ccccc3ccc21 | . | . | . | . | . | /
CC(=O)N1CCN(c2ccc(Oc3ccc([N+](=O)[O-])c(C(F)(F)F)c3)cc2)CC1 | . | . | . | 67.3 | . | /
